Tests used:
Cavia porcellus [1] = species: Cavia porcellus; assay: Inotropic effect in electrically driven left atrium from reserpine-treated guinea pig without 8-phenyl theophylline at the concentration of 2 x 10 e-3 M; format: functional, Cardiac atrium
In short: (§1)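 Paced left atrium from reserpine-pretreated, tyramine-unresponsive guinea pigs (0.5 g load, 1.5 Hz, 3-ms pulses). Cumulative additions of agent, 5 min each, with no 8-phenyltheophylline present. Developed tension as % increase over control. Mean ± SEM of six assays from six experiments; Student's t test against the 8-phenyltheophylline-treated preparations.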

Cavia porcellus [2] = species: Cavia porcellus; assay: Inotropic response in electrically driven left atrium from reserpine-treated guinea pig without ADA at the concentration of 5 x 10 e-4 M; format: functional, Cardiac atrium
In short: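 Control arm: electrically driven left atrium (1.5 Hz, 3-ms pulses, 0.5 g load) from guinea pigs given reserpine 2 mg/kg ip at 48 and 24 h, tyramine-unresponsive; no adenosine deaminase. Cumulative additions after 90 min equilibration, 5 min per concentration. Isometric developed tension, % over control; six assays from six experiments.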

Cavia porcellus [3] = species: Cavia porcellus; assay: Inotropic response in electrically driven left atrium from reserpine-treated guinea pig with 8-phenyl theophylline (10 e-5) at the concentration of 10 e-5 M; format: functional, Cardiac atrium
In short: (§2)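 Guinea pigs pretreated with reserpine 2 mg/kg ip at 48 and 24 h before sacrifice; atria unresponsive to tyramine 2 μg/mL used. Left atrium paced at 1.5 Hz (3-ms square pulses, 10–20% above threshold, 0.5 g load). 8-Phenyltheophylline 10 μM preincubated 20 min after 90 min equilibration, then agents added cumulatively, 5 min each. Isometric developed tension as % over control; six assays from six experiments.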

Cavia porcellus [4] = species: Cavia porcellus; assay: Inotropic response in electrically driven left atrium from reserpine-treated guinea pig with 8-phenyl theophylline (10 e-5)at the concentration of 10 e-3 M; format: functional, Cardiac atrium; in short: as §2
Cavia porcellus [5] = species: Cavia porcellus; assay: Inotropic response in electrically driven left atrium from reserpine-treated guinea pig with 8-phenyl theophylline (10 e-5)at the concentration of 10 e-4 M; format: functional, Cardiac atrium; in short: as §2
Cavia porcellus [6] = species: Cavia porcellus; assay: Inotropic response in electrically driven left atrium from reserpine-treated guinea pig with 8-phenyl theophylline (10 e-5)at the concentration of 2 x 10 e-3 M; format: functional, Cardiac atrium; in short: as §2
Cavia porcellus [7] = species: Cavia porcellus; assay: Inotropic response in electrically driven left atrium from reserpine-treated guinea pig with 8-phenyl theophylline (10 e-5)at the concentration of 5 x 10 e-4 M; format: functional, Cardiac atrium; in short: as §2
Cavia porcellus [8] = species: Cavia porcellus; assay: Inotropic response in electrically driven left atrium from reserpine-treated guinea pig with 8-phenyl theophylline (10 e-5)at the concentration of 5 x 10 e-5 M; format: functional, Cardiac atrium; in short: as §2
Cavia porcellus [9] = species: Cavia porcellus; assay: Inotropic response in electrically driven left atrium from reserpine-treated guinea pig with ADA (2 units/ml) at the concentration of 10 e-5 M; format: functional, Cardiac atrium
In short: (§3)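 Reserpinized guinea pigs (2 mg/kg ip, 48 and 24 h before death), tyramine-unresponsive atria. Electrically driven left atrium (1.5 Hz, 3-ms pulses, 0.5 g load) preincubated 20 min with adenosine deaminase after 90 min equilibration. Agents added cumulatively, 5 min per concentration. Developed tension recorded isometrically, % increase over control or % inhibition; six assays from six experiments, Student's t test.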

Cavia porcellus [10] = species: Cavia porcellus; assay: Inotropic effect in electrically driven left atrium from reserpine-treated guinea pig at the concentration of 10 e-3 M; format: functional, Cardiac atrium
In short: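 Atria from reserpine-pretreated guinea pigs (2 mg/kg ip, 48 and 24 h), tyramine-unresponsive only. Left atrium loaded 0.5 g, paced at 1.5 Hz with 3-ms square pulses at 10–20% above threshold. Equilibrated 90 min. Agents added cumulatively, 5 min per concentration. Isometric developed tension expressed as % increase over control.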

Cavia porcellus [11] = species: Cavia porcellus; assay: Inotropic response in electrically driven left atrium from reserpine-treated guinea pig without VER at the concentration of 10 e-3 M; format: functional, Cardiac atrium
In short: (§4)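 Control arm without verapamil: left atrium from reserpinized guinea pigs (2 mg/kg ip, 48 and 24 h before), tyramine-unresponsive, paced at 1.5 Hz (3-ms pulses). Agents added cumulatively after 90 min equilibration, recorded 5 min each. Isometric developed tension as % increase over control; seven assays from seven experiments.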

Cavia porcellus [12] = species: Cavia porcellus; assay: Inotropic response in electrically driven left atrium from reserpine-treated guinea pig without VER at the concentration of 10 e-4 M; format: functional, Cardiac atrium; in short: as §4
Cavia porcellus [13] = species: Cavia porcellus; assay: Inotropic response in electrically driven left atrium from reserpine-treated guinea pig without VER at the concentration of 10 e-5 M; format: functional, Cardiac atrium; in short: as §4
Cavia porcellus [14] = species: Cavia porcellus; assay: Inotropic response in electrically driven left atrium from reserpine-treated guinea pig without VER at the concentration of 5 x 10 e-5 M; format: functional, Cardiac atrium; in short: as §4
Cavia porcellus [15] = species: Cavia porcellus; assay: Inotropic response in electrically driven left atrium from reserpine-treated guinea pig with ADA (2 units/ml) at the concentration of 5 x 10 e-5 M; format: functional, Cardiac atrium; in short: as §3
Cavia porcellus [16] = species: Cavia porcellus; assay: Effect on frequency rate of spontaneously beating atria from reserpine treated guinea pigs at the concentration of 10 e-3 M; format: functional
Cavia porcellus [17] = species: Cavia porcellus; assay: Effect on frequency rate of spontaneously beating atria from reserpine treated guinea pigs at the concentration of 5 x 10 e-4 M; format: functional
Cavia porcellus [18] = species: Cavia porcellus; assay: Inotropic effect in electrically driven left atrium from reserpine-treated guinea pig without 8-phenyl theophylline at the concentration of 10 e-3 M; format: functional, Cardiac atrium; in short: as §1
Cavia porcellus [19] = species: Cavia porcellus; assay: Inotropic response in electrically driven left atrium from reserpine-treated guinea pig with 8-pH (10 e-5)at the concentration of 10 e-3 M; format: functional, Cardiac atrium; in short: as §2
Cavia porcellus [20] = species: Cavia porcellus; assay: Inotropic response in electrically driven left atrium from reserpine-treated guinea pig with 8-pH (10 e-5)at the concentration of 10 e-5 M; format: functional, Cardiac atrium; in short: as §2
Cavia porcellus [21] = species: Cavia porcellus; assay: Inotropic response in electrically driven left atrium from reserpine-treated guinea pig with 8-pH (10 e-5)at the concentration of 2 x 10 e-3 M; format: functional, Cardiac atrium; in short: as §2
Cavia porcellus [22] = species: Cavia porcellus; assay: Inotropic response in electrically driven left atrium from reserpine-treated guinea pig with 8-pH (10 e-5)at the concentration of 5 x 10 e-4 M; format: functional, Cardiac atrium; in short: as §2
Cavia porcellus [23] = species: Cavia porcellus; assay: Inotropic response in electrically driven left atrium from reserpine-treated guinea pig with 8-pH (10 e-5)at the concentration of 5 x 10 e-5 M; format: functional, Cardiac atrium; in short: as §2
Cavia porcellus [24] = species: Cavia porcellus; assay: Inotropic response in electrically driven left atrium from reserpine-treated guinea pig with 8-pH (10 e-5)at the concentration of 10 e-4 M; format: functional, Cardiac atrium; in short: as §2
Cavia porcellus [25] = species: Cavia porcellus; assay: Inotropic response in electrically driven left atrium from reserpine-treated guinea pig with ADA (2 units/ml) at the concentration of 10 e-5 M (% inhibition of contractile response) (p<0.001); format: functional, Cardiac atrium

Structure (SMILES)	Increase (Cavia porcellus [1]) [%]	Increase (Cavia porcellus [10]) [%]	Increase (Cavia porcellus [11]) [%]	Increase (Cavia porcellus [12]) [%]	Increase (Cavia porcellus [13]) [%]	Increase (Cavia porcellus [14]) [%]	Increase (Cavia porcellus [15]) [%]	Increase (Cavia porcellus [16]) [%]	Increase (Cavia porcellus [17]) [%]	Increase (Cavia porcellus [18]) [%]	also measured
CC1CC(=O)c2ccc(O)nc2C1 (stereo not given)	87.6	48.86	45.89	17.96	5.76	11.6	5.52	19.68	13.45	56.72	Increase (Cavia porcellus [2]): 36.16%; Increase (Cavia porcellus [3]): 0.29%; Increase (Cavia porcellus [4]): 25.45%; Increase (Cavia porcellus [5]): 8.67%; Increase (Cavia porcellus [6]): 52.56%; Increase (Cavia porcellus [7]): 15.18%; Increase (Cavia porcellus [8]): 3.95%; Increase (Cavia porcellus [9]): 2.48%
CC(=O)c1cc(C#N)c(O)nc1C	62.73	58.73	77.46	37.34	18.83	28.29	8.32	21.93	11.61	56.71	Increase (Cavia porcellus [19]): 50.44%; Increase (Cavia porcellus [20]): 7.75%; Increase (Cavia porcellus [21]): 58.97%; Increase (Cavia porcellus [22]): 40.37%; Increase (Cavia porcellus [23]): 11.59%; Increase (Cavia porcellus [24]): 23.03%; Increase (Cavia porcellus [25]): 3.42%
